# The source made the active and inactive calls.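 How the source made its calls: active means luminescence gain over solvent baseline above 10% of the positive control response, limit may shift with hit yield; inactive means the rest, including opposite-direction effects.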
# System: not listed separately
# Assay: compounds inducing hypoxia-responsive transcription – cell-based, U2OS HRE-luc, luminescence, dry powder, set 2, dose response (AID 488805)
# Details: U2OS HRE-luciferase reporter, HIF pathway activation, luminescence; at 0.056 µM; active compounds read high
# Method in brief: (§1)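 Test system: U2OS cells with HRE-luciferase reporter. Quantity: 6,000 cells per well. Times: compound exposure 24 h at 37 °C, 21% O2. Measured by: Steady-Glo luminescence.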
row,SMILES,max activation
1,O=C(NCc1ccccc1)c1cc(-c2ccccc2)on1,1.94% (inactive)
2,O=C(NC1CCc2ccccc2C1)c1cc(-c2ccccc2)on1 (stereo unspecified),-4.31% (inactive)
3,Cn1c(NC(=O)c2cc(-c3ccccc3)on2)nc2ccccc21,1.19% (inactive)
4,O=C(Nc1nnc(-c2ccccc2)s1)c1cc(-c2ccccc2)on1,-3.85% (inactive)
5,Cc1ccc(CNC(=O)c2cc(-c3ccccc3)on2)cc1,-4.17% (inactive)
6,O=C(Nc1ncc2ccccc2n1)c1cc(-c2ccccc2)on1,0.964% (inactive)
7,O=C(c1cc(-c2ccccc2)on1)N1CCC(CO)CC1,-6.22% (inactive)
8,O=C(NCCN1CCCCC1)c1cc(-c2ccccc2)on1,-1.17% (inactive)

# Same assay, conditions: U2OS HRE-luciferase reporter, HIF pathway activation, luminescence; at 0.16 µM; active compounds read high
row,SMILES,max activation
1,O=C(NCC1CCCCC1)c1cc(-c2ccccc2)on1,1.14% (inactive)

# Same assay, conditions: U2OS HRE-luciferase reporter, HIF pathway activation, luminescence; at 0.5 µM; active compounds read high
row,SMILES,max activation
1,CN(C)CCNC(=O)c1cc(-c2ccccc2)on1,-2.73% (inactive)
2,O=C(Nc1cn2ccccc2n1)c1cc(-c2ccccc2)on1,-5.84% (inactive)
3,O=C(Nc1ncc(-c2ccccc2)o1)c1cc(-c2ccccc2)on1,-7.77% (inactive)
4,Cn1c(-c2ccccc2)cnc1Nc1nc(-c2ccccn2)nnc1-c1ccccc1,-0.998% (inactive)
5,O=C(Nc1ccc2ccccc2n1)c1cc(-c2ccccc2)on1,-5.52% (inactive)
6,Cc1ccccc1CNC(=O)c1cc(-c2ccccc2)on1,2.16% (inactive)
7,Cc1cccc(CNC(=O)c2cc(-c3ccccc3)on2)c1,-4.69% (inactive)

# Same assay, conditions: U2OS HRE-luciferase reporter, HIF pathway activation, luminescence; at 4.6 µM; active compounds read high
row,SMILES,max activation
1,O=C(c1cc(-c2ccccc2)on1)N1CCC(N2CCOCC2)CC1,1.93% (inactive)
2,CC(C)(C)CCNC(=O)c1cc(-c2ccccc2)on1,1.55% (inactive)
3,O=C(c1cc(-c2ccccc2)on1)N1CCN(c2ccncc2)CC1,6.21% (inactive)
4,O=C(Nc1nc(-c2ccccc2)cs1)c1cc(-c2ccccc2)on1,6.53% (inactive)
5,O=C(Nc1nc2ccccc2s1)c1cc(-c2ccccc2)on1,-2.04% (inactive)
6,O=C(NC1Cc2ccccc2C1)c1cc(-c2ccccc2)on1,2.61% (inactive)

# Same assay, conditions: U2OS HRE-luciferase reporter, HIF pathway activation, luminescence; at 13.5 µM; active compounds read high
row,SMILES,max activation
1,O=C(NCCCO)c1cc(-c2ccccc2)on1,8.74% (inactive)
2,O=C(NCC1CC1)c1cc(-c2ccccc2)on1,7.82% (inactive)

# Same assay, conditions: U2OS HRE-luciferase reporter, HIF pathway activation, luminescence; at 38 µM; active compounds read high
row,SMILES,max activation
1,Cn1c(-c2ccccc2)cnc1NC(=O)c1cc(-c2ccccc2)on1,2.14% (inactive)
2,O=C(c1cc(-c2ccccc2)on1)N1CCc2cccnc21,2.94% (inactive)
3,Cc1ccc(NC(=O)c2cc(-c3ccccc3)on2)cn1,4.68% (inactive)
4,O=C(c1cc(-c2ccccc2)on1)N1CCC(N2CCCC2)CC1,3.88% (inactive)
5,Cc1cccc(NC(=O)c2cc(-c3ccccc3)on2)n1,-6.71% (inactive)
6,CN1CCN(C(=O)c2cc(-c3ccccc3)on2)CC1,-5.2% (inactive)
7,O=C(Nc1cnc2ccccc2c1)c1cc(-c2ccccc2)on1,2.22% (inactive)

# System: U2OS HRE-luciferase reporter, HIF pathway activation, luminescence
# Assay: as above
# Details: not given
# Method in brief: as §1
row,SMILES,AC50 [µM]
1,c1ccc(-c2nnc(-c3ccccn3)nc2N2CCN(c3ccncc3)CC2)cc1,8.32
2,c1ccc(-c2nnc(Nc3nc(-c4ccccn4)nnc3-c3ccccc3)s2)cc1,6.81
3,Cc1cccc(CNc2nc(-c3ccccn3)nnc2-c2ccccc2)c1,3.29
4,c1ccc(-c2csc(Nc3nc(-c4ccccn4)nnc3-c3ccccc3)n2)cc1,2.84
5,CC(C)(C)CCNc1nc(-c2ccccn2)nnc1-c1ccccc1,2.59
6,c1ccc(-c2nnc(-c3ccccn3)nc2NCC2CCCCC2)cc1,3.12
7,O=C(NCCCN1CCOCC1)c1cc(-c2ccccc2)on1,9.51
8,OCC1CCN(c2nc(-c3ccccn3)nnc2-c2ccccc2)CC1,18.7
9,c1ccc(CNc2nc(-c3ccccn3)nnc2-c2ccccc2)cc1,7.03
10,OCCCNc1nc(-c2ccccn2)nnc1-c1ccccc1,21.3
11,c1ccc(-c2nnc(-c3ccccn3)nc2Nc2cnc3ccccc3n2)cc1,6.4
12,O=C(NCCCn1ccnc1)c1cc(-c2ccccc2)on1,8.16
13,C=CCNc1nc(-c2ccccn2)nnc1-c1ccccc1,8.3
14,Cc1cccc(Nc2nc(-c3ccccn3)nnc2-c2ccccc2)n1,25.6
15,c1ccc(-c2nnc(-c3ccccn3)nc2N2CCC(N3CCOCC3)CC2)cc1,8.79
16,c1ccc(-c2nnc(-c3ccccn3)nc2Nc2nc3ccccc3s2)cc1,8.19
17,c1ccc(-c2nnc(-c3ccccn3)nc2NCC2CC2)cc1,12.3
18,c1ccc(-c2nnc(-c3ccccn3)nc2NCCCN2CCOCC2)cc1,11
19,CN(C)c1nc(-c2ccccn2)nnc1-c1ccccc1,11.7
20,Cc1ccccc1CNc1nc(-c2ccccn2)nnc1-c1ccccc1,6.05
21,CN1CCN(c2nc(-c3ccccn3)nnc2-c2ccccc2)CC1,14.5
22,Cc1ccc(Nc2nc(-c3ccccn3)nnc2-c2ccccc2)cn1,27.9
23,Cc1ccc(CNc2nc(-c3ccccn3)nnc2-c2ccccc2)cc1,3.29
24,c1ccc(-c2nnc(-c3ccccn3)nc2NCCN2CCOCC2)cc1,18.1
25,O=C(NCCCCO)c1cc(-c2ccccc2)on1,10.5
